Measurements taken from PMC3969088 (British Journal of Pharmacology, 2014).
Where no end group is shown, it is not given here.

How the values were obtained:
[1] = target: AM2 receptor, wild type (HA-CLR with RAMP3) (human) (UniProt Q16602)
[2] = target: AM2 receptor, CLR Q45A (HA-CLR Q45A with RAMP3) (human) (UniProt Q16602)
[3] = target: AM2 receptor, CLR V36A (HA-CLR V36A with RAMP3) (human) (UniProt Q16602)
[4] = target: AM2 receptor, CLR M42A (HA-CLR M42A with RAMP3) (human) (UniProt Q16602)
[5] = target: AM2 receptor, CLR G35A (HA-CLR G35A with RAMP3) (human) (UniProt Q16602)
[6] = target: AM2 receptor, CLR T37A (HA-CLR T37A with RAMP3) (human) (UniProt Q16602)
[7] = target: AM2 receptor, CLR I41A (HA-CLR I41A with RAMP3) (human) (UniProt Q16602)
[8] = target: AM2 receptor, CLR I52A (HA-CLR I52A with RAMP3) (human) (UniProt Q16602)
[9] = target: AM2 receptor, CLR I32A (HA-CLR I32A with RAMP3) (human) (UniProt Q16602)
[10] = target: AM2 receptor, CLR Q33A (HA-CLR Q33A with RAMP3) (human) (UniProt Q16602)
[11] = target: AM2 receptor, CLR L34A (HA-CLR L34A with RAMP3) (human) (UniProt Q16602)
[12] = target: AM1 receptor, CLR M42A (HA-CLR M42A with FLAG-RAMP2) (human) (UniProt Q16602)
[13] = target: AM1 receptor, CLR G35A (HA-CLR G35A with FLAG-RAMP2) (human) (UniProt Q16602)
[14] = target: AM1 receptor, CLR I52A (HA-CLR I52A with FLAG-RAMP2) (human) (UniProt Q16602)
[15] = target: AM1 receptor, CLR V36A (HA-CLR V36A with FLAG-RAMP2) (human) (UniProt Q16602)
[16] = target: AM1 receptor, CLR Q33A (HA-CLR Q33A with FLAG-RAMP2) (human) (UniProt Q16602)
[17] = target: AM1 receptor, CLR L34A (HA-CLR L34A with FLAG-RAMP2) (human) (UniProt Q16602)
[18] = target: AM1 receptor, CLR I32A (HA-CLR I32A with FLAG-RAMP2) (human) (UniProt Q16602)
[19] = target: CGRP receptor, CLR Q45A (HA-CLR Q45A with RAMP1) (UniProt Q16602)
[20] = target: CGRP receptor, CLR L34A (HA-CLR L34A with RAMP1) (UniProt Q16602)
[21] = target: CGRP receptor, CLR M42A (HA-CLR M42A with RAMP1) (UniProt Q16602)
[22] = target: CGRP receptor, CLR I41A (HA-CLR I41A with RAMP1) (UniProt Q16602)
[23] = target: CGRP receptor, CLR T37A (HA-CLR T37A with RAMP1) (UniProt Q16602)
[24] = target: CGRP receptor, CLR I32A (HA-CLR I32A with RAMP1) (UniProt Q16602)
[25] = target: CGRP receptor, CLR G35A (HA-CLR G35A with RAMP1) (UniProt Q16602)
[26] = target: CGRP receptor, wild type (HA-CLR with RAMP1) (UniProt Q16602)
[27] = target: AM2 receptor, wild type (HA-CLR with RAMP3) (human) (UniProt Q16602); remark: listed apart in the source
[28] = target: AM2 receptor, RAMP3 W84F (HA-CLR with RAMP3 W84F) (human) (UniProt Q16602)
[29] = target: AM2 receptor, RAMP3 W84A (HA-CLR with RAMP3 W84A) (human) (UniProt Q16602)
[30] = target: AM1 receptor, RAMP2 E101A (HA-CLR with FLAG-RAMP2 E101A) (human) (UniProt Q16602)
[31] = system: CLR mutants at the AM2 receptor; assay: specific binding of [125I]-rAM to CLR mutants at the AM2 receptor; parameters: species or system human; conditions: Cos7, 4°C 1 h
Procedure, shortened: (§1)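 Cos7 cells transiently cotransfected (PEI, 1 μg DNA/well total) with HA-tagged human CLR mutants plus FLAG-human RAMP2 (AM1) or untagged human RAMP3 (AM2). Cells incubated in DMEM/0.5% BSA with [125I]-rAM ([…], 30 000 cpm/well) at 4°C for 1 h, washed with ice-cold PBS, NaOH-solubilised and gamma-counted. […] Specific binding normalised to the WT mean.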

[32] = system: CLR mutants at the AM1 receptor; assay: specific binding of [125I]-rAM to CLR mutants at the AM1 receptor; parameters: species or system human; conditions: Cos7, 4°C 1 h
Procedure, shortened: as §1

Human adrenomedullin 2 (AM2-47) (from UniProt Q7Z4H4 101-148) (peptide)
pEC50, cAMP production in Cos7 cells; WT control paired with CLR G35A [1]: 9.09
pEC50, cAMP production in Cos7 cells; WT control paired with CLR I32A [1]: 9.83
pEC50, cAMP production in Cos7 cells; WT control paired with CLR I41A [1]: 9.32
pEC50, cAMP production in Cos7 cells; WT control paired with CLR I52A [1]: 9.29
pEC50, cAMP production in Cos7 cells; WT control paired with CLR L34A [1]: 9.42
pEC50, cAMP production in Cos7 cells; WT control paired with CLR M42A [1]: 8.82
pEC50, cAMP production in Cos7 cells; WT control paired with CLR Q33A [1]: 8.59
pEC50, cAMP production in Cos7 cells; WT control paired with CLR Q45A [1]: 8.95
pEC50, cAMP production in Cos7 cells; WT control paired with CLR T37A [1]: 9.13
pEC50, cAMP production in Cos7 cells; WT control paired with CLR V36A [1]: 9.09
pEC50, cAMP production in Cos7 cells [2]: 8.94
pEC50, cAMP production in Cos7 cells [3]: 8.62
pEC50, cAMP production in Cos7 cells [4]: 8.61
pEC50, cAMP production in Cos7 cells [5]: 8.78
pEC50, cAMP production in Cos7 cells [6]: 7.7
pEC50, cAMP production in Cos7 cells [7]: 8.47
pEC50, cAMP production in Cos7 cells [8]: 9.12
pEC50, cAMP production in Cos7 cells [9]: 9.47
pEC50, cAMP production in Cos7 cells [10]: 8.56
pEC50, cAMP production in Cos7 cells [11]: 9.13
pEC50, cAMP production in Cos7 cells [12]: 7.86
pEC50, cAMP production in Cos7 cells [13]: 7.92
pEC50, cAMP production in Cos7 cells [14]: 8.11
pEC50, cAMP production in Cos7 cells [15]: 7.89
pEC50, cAMP production in Cos7 cells [16]: 7.89
pEC50, cAMP production in Cos7 cells [17]: 7.64
pEC50, cAMP production in Cos7 cells [18]: 8.24
pEC50, cAMP production in Cos7 cells [19]: 7.97
pEC50, cAMP production in Cos7 cells [20]: 8.44
pEC50, cAMP production in Cos7 cells [21]: 8.27
pEC50, cAMP production in Cos7 cells [22]: 7.23
pEC50, cAMP production in Cos7 cells [23]: 7.47
pEC50, cAMP production in Cos7 cells [24]: 8.52
pEC50, cAMP production in Cos7 cells [25]: 8.04
pEC50, cAMP production in Cos7 cells; WT control paired with CLR G35A [26]: 8.4
pEC50, cAMP production in Cos7 cells; WT control paired with CLR I32A [26]: 8.42
pEC50, cAMP production in Cos7 cells; WT control paired with CLR I41A [26]: 8.31
pEC50, cAMP production in Cos7 cells; WT control paired with CLR L34A [26]: 8.51
pEC50, cAMP production in Cos7 cells; WT control paired with CLR M42A [26]: 8.33
pEC50, cAMP production in Cos7 cells; WT control paired with CLR Q45A [26]: 8.65
pEC50, cAMP production in Cos7 cells; WT control paired with CLR T37A [26]: 8.31
pEC50, cAMP production in Cos7 cells; WT control paired with CLR V36A [26]: 8.42
pEC50, cAMP production in Cos7 cells; WT control paired with RAMP3 W84A [27]: 9.62
pEC50, cAMP production in Cos7 cells; WT control paired with RAMP3 W84F [27]: 9.63
pEC50, cAMP production in Cos7 cells [28]: 9.38
pEC50, cAMP production in Cos7 cells [29]: 9.02
pEC50, cAMP production in Cos7 cells [30]: 7.39

[^125I]-rAM: rat AM (rAM) iodinated using iodobeads, purified by reverse phase HPLC; radioligand (YRQSMNQGSRSTGCRFGTCTMQKLAHQIYQFTDKDKDGMAPRNKISPQGY; ends and bridges not checked; also: 125I label, residue not given here)
specific binding of [125I]-rAM ([31]; CLR M42A and Q45A): retained
specific binding of [125I]-rAM ([31]; CLR T37A and I41A): abolished
specific binding of [125I]-rAM ([32]; CLR I52A (printed 152A)): retained binding
specific binding of [125I]-rAM ([32]; CLR M42A and Q45A): abolished
specific binding of [125I]-rAM ([32]; CLR T37A and I41A): abolished
